Structures are written as SMILES. “Also recorded” adds a separate entry of the source.

The conditions of series [1]: clinical; cited from earlier work.
For series [2] the following is noted: cited from earlier work.
For series [3] the following is noted: cited from earlier work. This is another data set of the same source.
The nature of series [4]: In vivo pharmacokinetic study. Also noted: species or system Sprague–Dawley rats. Put shortly:
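Male Sprague–Dawley rats (~300 g) were anaesthetised with Zoletil i.m. at […]. They received test compound in 10% ethanol or as albumin nanoparticles s.c. at 0.33 mg g−1. Blood (400 μL) was drawn from the subclavian vein at 0.08–6 h into heparin tubes. Plasma was spiked with carbamazepine internal standard, deproteinised with methanol, dried and reconstituted in methanol. Analysis was by RP-18 HPLC at 265 nm, and parameters were computed by first-order kinetic modelling.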

Series [5] concerns Peripheral Blood Mononuclear Cells (PBMCs). The series can be described thus: Ex vivo peripheral blood mononuclear cells. The format is cell-based, male Sprague–Dawley rats. The conditions noted are these: rat PBMCs. Put shortly: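 PBMCs came from the peripheral blood of male Sprague–Dawley rats. They were isolated by Ficoll–Paque density-gradient centrifugation, collected from the interphase and washed three times in RPMI 1640. Cells were plated at 1×10^6/well in RPMI 1640 with 10% FBS (37 °C, 5% CO2) and incubated overnight with free test compound or albumin-nanoparticle formulation. Viability was then read by the CCK-8 A450 procedure used for HuT-78.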

Where [6] appears, read: male, Sprague-Dawley, rat, plasma, sc, 0.333 mg.

Broadly, the log P is a log measure of how a compound divides between an organic and an aqueous phase. As a reminder, the pKa is the pH at which an ionisable group is half protonated. What is called AUC(0-t) is the area under the concentration-time curve up to a stated or last time point. Low readings indicate low exposure, high ones high exposure. Broadly, the Cmax is the highest concentration seen after dosing. In general, Tmax refers to the time at which the peak concentration occurs. The term half-life denotes the time needed for the level to fall by half in the phase considered. As for `O=C(/C=C/c1cccc(S(=O)(=O)Nc2ccccc2)c1)NO` [Belinostat], in series [1], the “thrombocytopenia adverse events, Grade 3 to 4” value is reported as ~ 7% and the “thrombocytopenia adverse events, all grades” value is on record as ~ 16%. Moreover, the protein binding affinity in series [2] was 92.9–95.8%. Besides, in series [3], the “log P” value was 1.83 and the pKa is listed as 7.87. The same compound had a CL in series [4] (SD rats, subcutaneous, 0.333 mg g^−1, n = 3) of 5.32 ± 1.53 mL/h. Also, in series [4] (setting [6]), the AUC(0-t) worked out at 62000 ± 28700 ng·h/mL, the Cmax was 8650 ± 780 ng/mL, the time of peak concentration (Tmax) amounted to 0.43 ± 0.13 h and the half-life is 4.66 ± 1.66 h. Further, in series [5] (concentration 10 μM), the “viability of PBMCs” value was “decreases”. Further, the “viability (survival) of PBMC” value in series [5] (high dose 100 μM) is given as “did not survive; also recorded: no survival”.

The values are drawn from article PMC11520922 (International Journal of Nanomedicine, 2024).
